2 compounds from ChEMBL document CHEMBL1143775, “Convenient one pot synthesis of some novel derivatives of thiazolo[2,3-b]dihydropyrimidinone possessing 4-methylthiophenyl moiety and evaluation of their antibacterial and antifungal activities” (2007) can be followed below.

≈ marks a conversion by molar mass, not a printed value.

Holding throughout (format): functional
Experiment [1] concerns Talaromyces marneffei. The experiment is described as follows: Antifungal activity against Penicillium marneffei by dilution method. In outline: (§1)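 Serial dilution method on Sabouraud agar (peptone, D-glucose, agar; pH 5.7) seeded with a saline spore suspension made from a loopful of each strain. Plates were dried for 1 h at incubator temperature. Test solutions in DMSO went into punched wells, with a DMSO control. Incubation was at 37 °C for 3–4 days. Zone of inhibition and MIC were read against ciclopiroxolamine as standard.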

Experiment [2] concerns Escherichia coli. Nature of the experiment: Antibacterial activity against Escherichia coli ATCC 25922. In a few lines:
(§2)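 Compound-loaded discs were placed on nutrient agar inoculated separately with fresh bacterial strains. Plates were incubated at 37 °C for 24 h with separate solvent and growth controls. Zone of inhibition and MIC were measured. Ciprofloxacin was the reference drug.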

Experiment [3] relates to Klebsiella pneumoniae. The experiment is described as follows: Antibacterial activity against Klebsiella pneumoniae. In outline: as §2
Experiment [4] relates to Aspergillus fumigatus. Nature of the experiment: Antifungal activity against Aspergillus fumigatus NCIM 902 by dilution method. In a few lines:
as §1

The subject of experiment [5] is Staphylococcus aureus. Nature of the experiment: Antibacterial activity against Staphylococcus aureus ATCC 25923 at 10 ug/ml by disk diffusion method. The conditions noted are these: read-out: IZ. In outline: as §2
Experiment [6] has as its system Aspergillus fumigatus. The experiment is described as follows: Antifungal activity against Aspergillus fumigatus NCIM 902 at 10 ug/ml. The note with it: read-out: IZ. In a few lines:
as §1

The subject of experiment [7] is Pseudomonas aeruginosa. Nature of the experiment: Antibacterial activity against Pseudomonas aeruginosa ATCC 27853 at 10 ug/ml. The conditions noted are these: read-out: IZ. In outline:
as §2

Experiment [8] relates to Staphylococcus aureus. Nature of the experiment: Antibacterial activity against Staphylococcus aureus ATCC 25923. In outline: as §2
For experiment [9], the system named is Escherichia coli. The experiment is described as follows: Antibacterial activity against Escherichia coli ATCC 25922 at 10 ug/ml. The conditions noted are these: read-out: IZ. In outline:
as §2

Experiment [10] relates to Aspergillus flavus. The experiment is described as follows: Antifungal activity against Aspergillus flavus NCIM 524 by dilution method. In a few lines:
as §1

Experiment [11] deals with Aspergillus flavus. The experiment is described as follows: Antifungal activity against Aspergillus flavus NCIM 524 at 10 ug/ml. The conditions noted are these: read-out: IZ. In outline:
as §1

In experiment [12] the test system is Pseudomonas aeruginosa. Nature of the experiment: Antibacterial activity against Pseudomonas aeruginosa ATCC 27853. In a few lines: as §2
In experiment [13] the test system is Candida albicans. Nature of the experiment: Antifungal activity against Candida albicans NCIM 3100 at 10 ug/ml. The note with it: read-out: IZ. In a few lines: as §1
In experiment [14] the test system is Talaromyces marneffei. The experiment is described as follows: Antifungal activity against Penicillium marneffei at 10 ug/ml. The note with it: read-out: IZ. In a few lines: as §1
Experiment [15] has as its system Candida albicans. The experiment is described as follows: Antifungal activity against Candida albicans NCIM 3100 by dilution method. In outline:
as §1

Experiment [16] has as its system Klebsiella pneumoniae. The experiment is described as follows: Antibacterial activity against Klebsiella pneumoniae at 10 ug/ml. The note with it: read-out: IZ. In outline: as §2

As usually defined, the MIC is the lowest concentration found to suppress growth. A low value points to inhibition by little substance. As to `CCOC(=O)C1=C(C)N=c2s/c(=C\c3ccc(F)c(Oc4ccccc4)c3)c(=O)n2C1c1ccc(SC)cc1` (configuration not stated), the MIC against Talaromyces marneffei [1] is 6 µg/mL (≈ 10.7 µM); against Escherichia coli [2], 25 µg/mL (≈ 44.6 µM); in the experiment on Klebsiella pneumoniae [3], 12.5 µg/mL (≈ 22.3 µM); with Aspergillus fumigatus [4], 12.5 µg/mL (≈ 22.3 µM); in the experiment with Staphylococcus aureus [8] it was 12.5 µg/mL (≈ 22.3 µM); in the experiment on Aspergillus flavus [10] it was 12.5 µg/mL (≈ 22.3 µM). In addition, the MIC was 12.5 µg/mL (≈ 22.3 µM) against Pseudomonas aeruginosa [12] and 6 µg/mL (≈ 10.7 µM) against Candida albicans [15]. In addition, the zone of inhibition at 10 µg/mL in the experiment with Staphylococcus aureus [5] was found to be 19 mm; in the experiment on Aspergillus fumigatus [6], 12 mm; with Pseudomonas aeruginosa [7] it was 12 mm; in the experiment on Escherichia coli [9] it was 10 mm; in the experiment on Aspergillus flavus [11], 18 mm; in the experiment with Candida albicans [13], 20 mm. Also, the zone of inhibition at 10 µg/mL with Talaromyces marneffei [14] is 19 mm; with Klebsiella pneumoniae [16], 12 mm.
`CCOC(=O)C1=C(C)N=c2s/c(=C\c3ccc(O)cc3)c(=O)n2C1c1ccc(SC)cc1` (configuration not stated): the MIC is 12.5 µg/mL (≈ 26.8 µM) in the experiment on Talaromyces marneffei [1]; 25 µg/mL (≈ 53.6 µM) against Escherichia coli [2]; 12.5 µg/mL (≈ 26.8 µM) against Klebsiella pneumoniae [3]; 12.5 µg/mL (≈ 26.8 µM) against Aspergillus fumigatus [4]; 25 µg/mL (≈ 53.6 µM) in the experiment with Staphylococcus aureus [8]; 25 µg/mL (≈ 53.6 µM) in the experiment with Aspergillus flavus [10]. Besides, the MIC against Pseudomonas aeruginosa [12] and with Candida albicans [15] was 12.5 µg/mL (≈ 26.8 µM) each time. The zone of inhibition at 10 µg/mL was 12 mm in the experiment on Staphylococcus aureus [5]; 10 mm in the experiment with Aspergillus fumigatus [6]; 15 mm in the experiment on Pseudomonas aeruginosa [7]; 12 mm in the experiment with Escherichia coli [9]; 10 mm with Aspergillus flavus [11]; 10 mm in the experiment with Candida albicans [13]. The zone of inhibition at 10 µg/mL with Talaromyces marneffei [14] and in the experiment with Klebsiella pneumoniae [16] was 12 mm each time.
